EBV LMP1 NFkB: Epstein-Barr LMP1 NF-kappaB reporter inhibition; LMP1-induced NF-kappaB luciferase reporter cells, luminescence; inhibition, % at 12.5 µM; 350,000 compounds, 0.69% hits; in the data active = inhibition above about 41%
HIF activator: HIF pathway transcriptional activation; U2OS HRE-luciferase reporter, luminescence; normalized: DMSO 0%, desferrioxamine 100%; activation, % at 7.5 µM (by protocol); 300,000 compounds, 0.32% hits; AID 1910;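 active = mean activation of at least 10% of the iron chelator positive control signal, with at least half of replicates also reaching 10%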
NR2E3 ag-1: agonists of human NR2E3 nuclear receptor | Q9Y5X4 | inhibition of corepressor binding, % at 3.98 µM | 360,000 compounds, 0.35% hits | CHO-S Gal4-NCOR/VP16-NR2E3 two-hybrid, luciferase;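 active = inhibition above the mean of all tested compounds plus 3 SD, cut at about 70% in these data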;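 note: higher means lower luciferase signal from less NR2E3 corepressor binding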
Target sequence (Q9Y5X4 whole entry, looked up, the tested form may be a part): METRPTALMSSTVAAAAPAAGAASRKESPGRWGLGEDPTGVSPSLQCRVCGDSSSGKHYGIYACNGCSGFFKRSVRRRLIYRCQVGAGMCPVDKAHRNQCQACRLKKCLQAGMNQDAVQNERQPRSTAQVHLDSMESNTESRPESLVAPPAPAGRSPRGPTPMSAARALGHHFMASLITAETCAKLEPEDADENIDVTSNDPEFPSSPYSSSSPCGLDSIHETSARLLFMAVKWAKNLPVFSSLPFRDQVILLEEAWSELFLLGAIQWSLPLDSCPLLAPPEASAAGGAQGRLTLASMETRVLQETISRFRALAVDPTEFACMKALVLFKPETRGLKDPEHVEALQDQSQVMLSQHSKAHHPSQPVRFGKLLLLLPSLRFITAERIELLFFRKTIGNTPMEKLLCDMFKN
NR2E3 ag-2: agonists of human nuclear receptor NR2E3. 320,000 compounds, 0.12% hits. GST-NR2E3/biotin-RetCOR TR-FRET, 1536-well. inhibition of corepressor binding, % at 4.78 µM;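 active = percent inhibition above the cutoff of mean plus 3 SD of all tested compounds, set per screening campaign, cut at about 20% in these data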
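System: GST-NR2E3 and biotin-RetCOR proteins; probe or stimulus: 7 nM biotin-RetCOR; doses: compound at 4.8 µM, single dose; schedule: Compound–protein incubation for 5 h at 4 °C; detection: time-resolved FRET; read-out: percent inhibition; controls: biotin wells as high control, 0.6% DMSO wells as low control; format: 1536-well plates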
TROY NFkB inh: blocks TROY-dependent signaling in reporter cells | Q293 LMP1-TROYcd NF-kB luciferase reporter, 4 h | inhibition, % at 10 µM | 360,000 compounds, 0.98% hits | AID 1347056;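 active = compounds whose plate-normalised and pattern-corrected inhibition of the luciferase reporter signal at the single screening dose is 50% or more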
NR2E3 ag conf: confirmation of human NR2E3 agonists | shares compounds with NR2E3 ag-1 | CHO-S mammalian two-hybrid NR2E3-NCOR, luciferase luminescence | inhibition, % at 3.98 µM | 2,300 compounds, 51% hits;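 active = average inhibition above a cutoff equal to the mean inhibition of all tested compounds plus one SD, cut at about 70% in these data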
VP16 counter: reduces GAL4-VP16 reporter signal in NR2E3 counterscreen; shares compounds with NR2E3 ag-1; CHO-S GAL4-VP16 luciferase reporter, luminescence; inhibition, % at 3.98 µM; 2,300 compounds, 29% hits;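 active = mean inhibition above a cutoff equal to the average over all tested compounds plus one standard deviation, cut at about 70% in these data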;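 note: luciferase from a UAS reporter driven by GAL4-VP16 transactivation; higher means less reporter light so more repression of VP16 activity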
A number is an active result; i = inactive; nt = no result given. An excerpt weighted towards active compounds, which were near 2% of everything screened.

SMILES | EBV LMP1 NFkB | HIF activator | NR2E3 ag-1 | NR2E3 ag-2 | TROY NFkB inh | NR2E3 ag conf | VP16 counter
COc1ccc(NC(=O)Nc2ccc(Cc3ccncc3)cc2)c(OC)c1 | i | i | i | i | i | i | i
COc1cccc(CN(C)C(=O)c2cccc(S(=O)(=O)N3CCN(c4ccccc4)CC3)c2)c1OC | i | nt | i | nt | i | 81 | i
COC(=O)c1ccccc1NC(=O)CN1CCC(n2nnc3cc(C(F)(F)F)ccc32)CC1 | i | i | i | i | i | nt | nt
O=C(NCCc1ccc(O)cc1)c1[nH]c(C(F)(F)F)nc1-c1ccccc1 | nt | nt | i | nt | i | nt | nt
CN(C)Cc1csc(NC(=O)Nc2ccccc2C(C)(C)C)n1 | nt | nt | i | nt | i | nt | nt
Cc1ccc([C@H]2C(C(=O)O)=CC[C@@H](c3ccc(Cl)cc3)N2S(=O)(=O)c2ccccc2C)cc1 | i | nt | i | nt | i | i | i
Cc1ccc(NS(=O)(=O)c2ccc3c(c2)n(C)c(=O)n3C)cc1 | i | i | i | i | i | nt | nt
CN(C)c1ncnc2c1ccn2C1OC(CO)C(O)C1O (stereo not drawn) | i | nt | i | nt | i | 72.1 | i
Cc1cc(OCC(=O)OCC(=O)N2CCc3ccccc3C2)ccc1Cl | i | nt | i | i | i | nt | nt
COc1cc(C(=O)NCCOc2cc(C)ccc2C(C)C)cc(OC)c1OC | i | i | i | i | i | i | i
O=C(Nc1ccc2nc3n(c(=O)c2c1)CCCC3)c1ccccc1F | i | i | i | i | i | nt | nt
Cc1ccc(CNS(=O)(=O)c2c(C(=O)N3CCCCC3)c(C)n(C)c2C)cc1 | i | i | i | i | i | nt | nt
Cc1ccc(C)c(NC(=S)NCC(c2ccccc2)N(C)C)c1 (stereo not drawn) | i | i | i | i | i | i | i
O=C(c1csc2ccccc12)N1CCN(c2ccc(Cl)c(Cl)c2)CC1 | i | i | i | i | i | 81 | i
CCc1ccc(OC)c(S(=O)(=O)Nc2ccc(Cc3ccncc3)cc2)c1 | i | i | 98.7 | i | i | 85.9 | 73.8
CCOc1ccc(S(=O)(=O)NCc2ccncc2)cc1 | i | i | 92 | i | i | 95 | 90
CC(=NN=C(C)c1ccc(O)cc1)c1ccc(O)cc1 | i | nt | i | nt | i | nt | nt
COc1ccc(/C=C2\SC(=O)N(CCCC(=O)Nc3cc(Cl)ccc3C(=O)O)C2=O)cc1 | 74 | nt | 88 | nt | 85 | 80 | 87
COc1c(Cl)cc(Cl)cc1/C=N/NC(=O)c1nnn(-c2nonc2N)c1CN1CCC(C)CC1 | i | i | i | i | i | nt | nt
Cc1cc(/C=C2/SC(=S)N(c3cccc(Cl)c3)C2=O)c(C)n1-c1cccnc1 | i | i | i | i | i | i | i
CCc1ccc(CN(C)C(=O)c2cc(COc3cccc4cnccc34)on2)cc1 | i | i | 108 | i | i | 98 | 89
CC(=O)Nc1ccc(S(=O)(=O)Oc2ccc(C(=S)N3CCCCC3)cc2)cc1 | i | i | i | i | i | 70.2 | i
COc1ccc(-c2csc(NC(=O)CSc3nc(C)cs3)n2)cc1 | i | i | i | i | i | nt | nt
Cc1cc(NC(=O)CSc2cn(CCNC(=O)c3ccccc3)c3ccccc23)no1 | i | i | i | i | i | nt | nt
O=C(CSc1ccccc1)N1CCC(N2CCC(C(=O)N3CCCC3)CC2)CC1 | i | i | 88 | i | i | i | i
SMILES | EBV LMP1 NFkB | HIF activator | NR2E3 ag-1 | NR2E3 ag-2 | TROY NFkB inh | NR2E3 ag conf | VP16 counter
Cc1nc(SCC(=O)Nc2nc3ccccc3s2)c(C#N)c(C)c1C | 84 | i | 93 | i | 92 | 84 | 81
CCCNC(=O)c1ccc(N2CCC3(CC2)CC(c2cccc(Br)c2)=NO3)c([N+](=O)[O-])c1 | i | i | i | i | i | 73.7 | i
CCN(CC)C(=O)c1ccc(-c2cccs2)s1 | i | i | i | i | i | nt | nt
O=C(Nc1ccc(Cl)c(Cl)c1)c1cccc(S(=O)(=O)NCc2cccnc2)c1 | i | i | i | i | 64 | 84 | 72
CC(=O)c1ccc(-n2c(CCC(=O)O)ccc2-c2ccc(C)cc2)cc1 | i | i | i | i | i | nt | nt
COc1ccc(NC(C)=O)cc1S(=O)(=O)Nc1ccc(OCc2ccccc2)cc1 | i | i | 72.6 | i | i | 77.5 | i
Cc1csc(NC(=O)c2ccc(Cn3nc(C)c(Br)c3C)o2)n1 | i | i | 78.5 | i | i | 73.5 | i
Cc1oc(-c2ccccc2F)nc1CS(=O)CC(=O)NC1CCCC1 (stereo not drawn) | i | i | i | i | i | nt | nt
COc1cc(NC(=S)NCCc2c[nH]c3ccccc23)c(OC)cc1Cl | i | i | i | i | i | nt | nt
CCOc1ccc(NS(=O)(=O)c2ccc(C(=O)N3CCCCCC3)cc2)cc1 | i | i | 73.2 | i | i | i | i
OCC1OC(n2cnc3c(NCc4ccccc4O)ncnc32)C(O)C1O (stereo not drawn) | i | nt | 71.6 | nt | i | i | i
CCC(=O)N1CCN(c2ccc(NC(=O)c3ccc([N+](=O)[O-])o3)cc2)CC1 | i | i | i | nt | i | nt | nt
Cc1cc(C)n(C2CCCCC2OC(=O)CCc2ccccc2)n1 (stereo not drawn) | i | i | i | i | i | nt | nt
Cn1c(=O)n(C)c2cc(NS(=O)(=O)c3ccc4c(c3)CCCC4)ccc21 | i | i | i | i | i | 85 | i
Cc1ccc(C(=O)C2=C(O)C(=O)N(Cc3ccco3)C2c2ccc(N(C)C)cc2)o1 (stereo not drawn) | i | i | i | i | i | nt | nt
CC(=O)N1c2ccc(S(=O)(=O)NCC3CCC(C(=O)Nc4cc(C)ccn4)CC3)cc2CC1C (stereo not drawn) | i | i | i | i | i | i | i
COc1ccc(OC)c(CCNC(=O)Cn2nc(C)c3c(C)n(-c4ccc(C)cc4)nc3c2=O)c1 | i | i | 74 | i | i | i | i
Cn1nnnc1Sc1ncnc2scc(-c3ccccc3Cl)c12 | i | nt | i | i | i | i | i
CC1Cc2ccccc2N1C(=O)CN1CCC(n2nnc3cc(C(F)(F)F)ccc32)CC1 (stereo not drawn) | i | i | i | i | i | i | i
O=C(Cc1cccc2ccccc12)NCC(=O)N1CCN(Cc2cccc(C(F)(F)F)c2)CC1 | i | nt | i | i | i | i | i
COc1ccc(CNc2ncnc3sccc23)cc1 | i | i | 93.6 | i | i | 81.6 | i
Cc1cccc(C(=O)N[C@H](C(=O)Nc2nnc(C3CC3)s2)C(C)C)c1 | i | i | i | i | i | nt | nt
O=[N+]([O-])c1cc(S(=O)(=O)Nc2cccc(C(F)(F)F)c2)ccc1-n1nnc2ccccc21 | i | i | 96 | i | 58 | 98 | 87
Cn1c(-c2ccccc2)c(C(=O)CCl)c2ccccc21 | i | i | i | nt | i | i | i
Cc1cc(N2CCOCC2)nc(NCc2ccccc2)n1 | i | i | i | i | i | i | i
O=C(/C=C/c1ccc(OCCCF)cc1)Nc1ccnc(-c2ccncc2)n1 | i | i | i | i | i | nt | nt
